# Experimental data taken from PubChem BioAssay AID617 (SRMLSC, 2007).
# Test system: E. coli BW25113 ΔtolC growth inhibition, OD615
# Experiment: E. coli ΔtolC antibacterial growth inhibition – strain BW25113 ΔtolC::kan, dose response (AID 617)
# Procedure, shortened: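 Material: E. coli BW25113 ΔtolC::kan bacteria; input: inoculum from 1:1000-diluted 1.5 h subculture; medium: kanamycin-containing LB broth, 50 µg/mL; dosing: compounds in serially diluted dose-response series; incubation: 20 h exposure at 37 °C; measured by: absorbance at 615 nm; control set: chloramphenicol control, 30 µM final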
row,Compound,IC50
1,COc1ccc(C2(O)CC3CCC(C2)N3c2cc(C)nc(-c3ccccc3)n2)cc1 (configuration not stated),11.7 µM
2,CCCCC(CC)CNC(=O)c1[nH]c(C)c(C(C)=O)c1C (configuration not stated),1.28 µM
3,CC(C)Cn1c(N)c(C(=O)NCc2cccs2)c2nc3ccccc3nc21,12.9 µM
4,Cc1csc(NC(=O)c2cccc(Cn3nc(C)c(Br)c3C)c2)n1,10.3 µM
5,COC(=O)c1c(NC(=O)c2ccc(C)o2)sc2c1CCCCC2,28.4 µM
6,N#Cc1c(/N=C/c2ccco2)oc(-c2ccccc2)c1-c1ccccc1,6.78 µM
7,Cc1cccc(N(C)C(=O)c2cc3cc4ccc(C)cc4nc3o2)c1,23.9 µM
8,CCCCOc1ccc(S(=O)(=O)n2c(C)nc3ccccc32)cc1,11.4 µM
9,O=C(Nc1ccc(CN2CCOCC2)cc1)c1ccc(-c2ccc(Br)cc2)o1,30.4 µM
10,Fc1ccc(-c2cc(C(F)(F)F)nc(NCC3CCCO3)n2)cc1 (configuration not stated),20.7 µM
11,CCN(c1ccccc1)S(=O)(=O)c1ccc(NCC2COc3ccccc3O2)nc1 (configuration not stated),14.8 µM
12,COc1ccccc1C(=O)Nc1nnc(-c2ccc3c(c2)CCCC3)o1,6.32 µM
13,COc1ccc(S(=O)(=O)N(Cc2cccs2)C2CCCC2)cc1,8.13 µM
14,Cc1ccc(-c2csc3ncnc(Sc4nnc(CN5CCCCCC5=O)o4)c23)cc1,21.6 µM
15,CCOC(=O)C1CCN(c2nc3cc(OC)ccc3cc2C#N)CC1,14.9 µM
16,CCCOC(=O)c1ccc(Oc2c(-c3ccc(O)cc3O)n[nH]c2C)cc1,3.26 µM
17,Cc1ccc(Nc2nc(CSc3nnnn3-c3ccccc3)cs2)cc1,11.5 µM
18,COc1ccc2[nH]c(=O)c(CN(C(=O)NC3CCCCC3)C3CCCCC3)cc2c1,19.4 µM
19,COc1ccc(-c2cc(C(=O)N3CC4(C)CC3CC(C)(C)C4)no2)cc1OC (configuration not stated),14.1 µM
20,c1ccc(N2CCN(c3ncnc4c3oc3ccccc34)CC2)cc1,40.5 µM
21,O=S(=O)(Nc1ccc(S(=O)(=O)N2CCCCC2)cc1)c1ccc(Br)s1,4.39 µM
22,CCCCSC1=C(C#N)C(c2ccccc2C)C(C(=O)OCC)C(=O)N1 (configuration not stated),11.5 µM
23,Cc1ccc(C)c(SCC(=O)Nc2nnc(-c3ccccc3)o2)c1,4.69 µM

row,Compound,IC50
1,CCCOc1nc2c(c(=O)n(C)c(=O)n2C)n1Cc1cccc2ccccc12,28.2 µM
2,CCSc1nnc(NC(=O)c2cccc(OCc3c(C)noc3C)c2)s1,10.8 µM
3,COC(=O)c1[nH]c2ccc(C)cc2c1NS(=O)(=O)c1ccc(F)cc1,6.58 µM
4,Cn1c(C(=O)N2CCN(c3cccc(C(F)(F)F)c3)CC2)cc2sccc21,15.4 µM
5,Cc1cccc(Cn2c(=O)c3c(nc4n3CCCN4Cc3ccccc3)n(C)c2=O)c1,20 µM
6,CC(C)N(Cc1nc(-c2ccccc2)no1)C(=O)c1ccc(Cl)cc1,19.5 µM
7,CCCCc1ccc(C2C(C#N)=C(N)SC(N)=C2C#N)s1,13.8 µM
8,COc1ccc(-c2csc(NCc3ccco3)n2)cc1C,23.2 µM
9,CCc1ccc(S(=O)(=O)NCCc2csc(-c3ccccc3)n2)s1,8.87 µM
10,CCc1nc2ccccc2c(=O)n1NC(=O)c1c(O)c2cccc3c2n(c1=O)CCC3,12.2 µM
11,CCCc1cc(C(=O)Nc2cccc(Cl)c2)no1,14.6 µM
12,Clc1ccc(COC(Cn2ccnc2)c2ccc(Cl)cc2Cl)c(Cl)c1 (configuration not stated),3.22 µM
13,COc1ccc2nc3c(cc2c1)c(NC(=O)c1cccs1)nn3CC(C)C,9.28 µM
14,CCSC1=C(C#N)C(c2ccc(Cl)cc2)C2=C(CCCC2=O)N1 (configuration not stated),8.21 µM
15,Cc1cccc(-n2ncc3c(N4CC(C)CC(C)C4)ncnc32)c1 (configuration not stated),12.2 µM
16,C=C(C)C1CCC(C)=C1COC(=O)Nc1ccccc1 (configuration not stated),12.2 µM
17,CCCCOC(=O)CSc1nnc(-c2ccc(Cl)cc2Cl)o1,19.4 µM
18,CCn1cc(C(=O)O)c(=O)c2cnc(N3CCN(C(=O)Nc4ccccc4)CC3)nc21,1.01 µM
19,CO[C@@]1(NC(=O)Cc2cccs2)C(=O)N2C(C(=O)O)=C(COC(N)=O)CS[C@@H]21,2 µM
20,CCCCn1c(O)c(C(CC)=NCCc2ccccc2)c(=O)[nH]c1=O,14 µM
21,CC1=C(C(=O)OC2CCCCCC2)C(c2ccc(C)o2)C2=C(CCCC2=O)N1 (configuration not stated),6.35 µM
22,Cc1c(C(=O)N2CCc3ccccc3C2)sc2nc(-c3ccccc3)cn12,13.6 µM
23,O=C(CSc1nnnn1C1CCCCC1)Nc1nc2c(s1)CCCC2,10.2 µM

row,Compound,IC50
1,CCn1c(N2CCN(C(=O)C34CC5CC(CC(C5)C3)C4)CC2)nc2ccccc21,17.2 µM
2,c1ccc(CC2CCN(Cc3nc(-c4ccccc4)no3)CC2)cc1,13.4 µM
3,CCCCCSc1nnc(-c2cc(Br)ccc2N)c(=O)[nH]1,5.1 µM
4,Fc1ccc(Cn2nnnc2C(c2cccs2)N2CCCCCC2)cc1 (configuration not stated),10.5 µM
5,Cc1noc(C)c1S(=O)(=O)N(CCc1ccccc1)Cc1ccccc1,16.6 µM
6,COc1ccc(C(=O)Nn2cnc3scc(-c4cccs4)c3c2=O)c(O)c1,3.24 µM
7,N#C/C(=C\c1ccc[nH]1)Sc1nc2ccccc2s1,4.28 µM
8,C=C(C)COc1ccc(-c2ncncc2Oc2ccc(OC)cc2)c(O)c1,14 µM
9,CC1CCCCC1n1c(=S)[nH]c2ccccc2c1=O (configuration not stated),5.91 µM
10,CC(C)c1ccc(OCc2nc(-c3ccccn3)no2)c(Br)c1,14.9 µM
11,c1ccc(CCc2ccccc2-c2nc(-c3cccnc3)no2)cc1,11.9 µM
12,CCN(CCCNC(=O)CCc1nc(-c2ccc(C)cc2)no1)c1cccc(C)c1,68.8 µM
13,c1ccc(CN(Cc2ccco2)C(c2ccncc2)c2nnnn2C2CCCC2)cc1 (configuration not stated),13.2 µM
14,Cc1nc2nc(COc3ccccc3)[nH]n2c(=O)c1Cc1ccccc1,1.32 µM
15,Oc1ccccc1-c1nc(NCC2CCCO2)c2ccccc2n1 (configuration not stated),90.8 µM
16,COc1ccc(-c2nnc(NC(=O)c3ccc(S(=O)(=O)N4CCc5ccccc5C4)cc3)o2)cc1,0.22 µM
17,Cc1cc(N2CCN(c3ccccc3)CC2)nc(-c2ccccc2)n1,14.3 µM
18,CCN(CCCNC(=O)c1[nH]c(C)c(C(C)=O)c1C)c1cccc(C)c1,8.23 µM
19,Cc1ccc(O)c(-c2cc3ccccc3[nH]2)c1,11.7 µM
20,CC1CCN(C(=O)c2ccc(COc3ccccc3Cl)o2)CC1,11.1 µM
21,OCCN1CCN(c2nc(-c3ccccc3)c3cc(Cl)ccc3n2)CC1,60.6 µM
22,CC1=C(C(=O)OC2CCCCCCC2)C(c2cccc(O)c2)NC(=O)N1 (configuration not stated),12.3 µM
23,COc1ccc(-c2noc(CN3CCC(Cc4ccccc4)CC3)n2)cc1,17.2 µM

row,Compound,IC50
1,C=CCn1c(SCC(=O)Nc2nc3ccccc3s2)nnc1-c1ccccc1O,8.28 µM
2,CCOc1ccc(S(=O)(=O)Nc2cccc(Cl)c2)cc1,4.98 µM
3,O=C1c2ccccc2C(Nc2cccc(C(F)(F)F)c2)N1Cc1ccco1 (configuration not stated),7.32 µM
4,CCOc1cc(S(=O)(=O)N2CCN(Cc3ccccc3)CC2)ccc1Br,19.3 µM
5,Cc1ccccc1Cn1nc(C)c(NC(=O)c2noc3c2CCc2ccccc2-3)c1C,12.1 µM
6,CCCCCn1c(N2CCC(Cc3ccccc3)CC2)nc2c1c(=O)[nH]c(=O)n2C,6.18 µM
7,O=C(N1CCN(c2ccccn2)CC1)N1c2ccccc2Sc2ccccc21,19.4 µM
8,COc1ccccc1-c1nnc2sc(COc3ccc(Cl)cc3)nn12,16.4 µM
9,Clc1ccc(OCCN2CCN(c3ncnc4sccc34)CC2)cc1,16.1 µM
10,Cc1nn(-c2ccccc2)c2sc(-c3n[nH]c(=S)o3)cc12,4.43 µM
11,N#C/C(=C\c1ccco1)Sc1nc2ccccc2s1,8.6 µM
12,CCOC(=O)c1sc(NC(=O)c2c(C)nn(Cc3ccccc3)c2C)cc1C,9.35 µM
13,O=C(CSc1nc2ccccc2o1)Nc1ccccc1N1CCCCCC1,11.7 µM
14,Cc1cc(C)n(-c2nc(NC(C)C)nc(NC(C)C)n2)n1,2.96 µM
15,CC1CCc2c(C(=O)Oc3cccc(-n4cnnn4)c3)csc2C1 (configuration not stated),20.2 µM
16,COc1c(N2CCNC(C)C2)c(F)cc2c(=O)c(C(=O)O)cn(C3CC3)c12 (configuration not stated),< 0.2 µM
17,Cc1ccc(NC(=O)N2CCC(c3nc4c(nnn4Cc4cccc(Cl)c4)c(=O)[nH]3)CC2)cc1,13.5 µM
18,O=C(Cc1ccccc1F)Nc1nc(-c2cccs2)cs1,6.95 µM
19,Cc1ccc(Cn2ccc(NC(=O)c3cc(CC(C)C)on3)n2)cc1,8.54 µM
20,CCn1cc(C(=O)OC(C)C(=O)Nc2c(C)n(C)n(-c3ccccc3)c2=O)c(=O)c2ccc(C)nc21 (configuration not stated),12.7 µM
21,CCOc1cc(S(=O)(=O)n2cc(-c3ccc(F)cc3)c(N)n2)cc(OCC)c1OCC,21 µM
22,CCN(CC)c1nc(N)c2c(N)nc3c(c2c1C#N)CC(c1ccccc1)O3 (configuration not stated),6.58 µM
23,COc1cc(C2C(C(=O)c3ccc(C)o3)=C(O)C(=O)N2c2cc(C)on2)cc(Br)c1O (configuration not stated),24.7 µM

row,Compound,IC50
1,Cc1n[nH]c(C)c1S(=O)(=O)N(CC(=O)Nc1ccc2c(c1)OCCO2)c1ccc(C(C)C)cc1,19.3 µM
2,Cc1cc(NS(=O)(=O)c2ccc(NC(=O)COc3ccccc3C(C)C)cc2)no1,16.5 µM
3,Oc1ccc(-c2[nH]ncc2-c2ccc(Cl)cc2)c(O)c1,11.1 µM
4,CCOC(=O)c1cccc(NC(=O)c2cc3sccc3n2C)c1,9.82 µM
5,CC1Cc2cc(-c3csc(NC(=O)Cc4cccs4)n3)ccc2N1S(C)(=O)=O (configuration not stated),15.3 µM
6,Cc1nn(Cc2ccccc2)c(C)c1C(=O)OCC(=O)c1cc(C)n(C2CC2)c1C,11.3 µM
7,Clc1ccc2nc(CN3CCCc4ccccc43)cn2c1,25.8 µM
8,Cc1ccc2c(c1)c(C)c(C)n2CC(O)Cn1nc(C)c(Br)c1C (configuration not stated),11.8 µM
9,COc1cccc2sc(Nc3nc(-c4ccccn4)cs3)nc12,1.79 µM
10,CCCCCC(=O)Nc1ccccc1N1CCN(c2ccccc2)CC1,20.6 µM
11,CCCCOc1ccc(S(=O)(=O)Nc2cc(OC)ccc2OC)cc1,16.8 µM
12,O=C(Nc1nc(-c2ccccc2)cs1)c1cccs1,5.9 µM
13,Cc1nn(Cc2ccc(C(=O)N3c4ccc(F)cc4CCC3C)o2)c(C)c1Br (configuration not stated),9.71 µM
14,CCOC(=O)c1cnc(-n2nc(C)cc2C)nc1Nc1ccc(N(C)C)cc1,13.7 µM
15,COc1ccc2nc(NC(=O)C3CCCN(S(=O)(=O)c4cccs4)C3)sc2c1 (configuration not stated),26 µM
16,S=C(c1ccc(-c2ccc(Cl)c(Cl)c2)o1)N1CCOCC1,11.2 µM
17,CCn1c(=N)n(CC(=O)C23CC4CC(CC(C4)C2)C3)c2ccccc21,13 µM
18,CCSc1nnc(NC(=O)c2nc(-c3ccccc3)n(-c3ccccc3)n2)s1,2.23 µM
19,Oc1c(C(c2ccco2)N2CCN(C(c3ccccc3)c3ccccc3)CC2)sc2ncnn12 (configuration not stated),13.3 µM
20,CCNc1nc(NC(C)C)nc(N(C#N)Cc2ccccc2)n1,18.1 µM
